From PubChem
Shown are actives, neighbours in structure and some others; about 2.9% of the full set was active somewhere.
ATG4B inh = blocks human ATG4B protease cleavage of LC3 substrate | Q9Y4P1 | ATG4B cleavage of LC3-PLA2, NBD-HPC fluorescence, 1 h | inhibition, % at 8.33 µM | 0.51% of 340,000 active | AID 504462; in the data active means inhibition above about 40%
MEKK2wt PB1 HTS = raises or lowers MEK5 binding to wildtype human MEKK2 PB1 domain; AID 1531; 1.1% of 290,000 active; binding response (% of control), % at 10 µM; bead flow cytometry, Alexa488-MEK5 binding to MEKK2 WT; actives lie on both sides; in the data active means binding response below about 67% or above about 130%
MEKK3 PB1 HTS = MEKK3-MEK5 PB1 interaction, increase or decrease | binding response (% of control), % at 10 µM | bead-based flow cytometry, Alexa488-MEK5 binding to MEKK3; actives lie on both sides; 0 = blocked by unlabeled MEK5, 100 = vehicle | AID 1529 | 1.4% of 290,000 active | Q99759;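 active means binding response more than 3 SD above or below the average of its plate-row segment, actives on both sides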;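 further: Alexa488 bead fluorescence after subtracting the streptavidin-only scavenger bead signal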
Target sequence (Q99759 whole entry, looked up): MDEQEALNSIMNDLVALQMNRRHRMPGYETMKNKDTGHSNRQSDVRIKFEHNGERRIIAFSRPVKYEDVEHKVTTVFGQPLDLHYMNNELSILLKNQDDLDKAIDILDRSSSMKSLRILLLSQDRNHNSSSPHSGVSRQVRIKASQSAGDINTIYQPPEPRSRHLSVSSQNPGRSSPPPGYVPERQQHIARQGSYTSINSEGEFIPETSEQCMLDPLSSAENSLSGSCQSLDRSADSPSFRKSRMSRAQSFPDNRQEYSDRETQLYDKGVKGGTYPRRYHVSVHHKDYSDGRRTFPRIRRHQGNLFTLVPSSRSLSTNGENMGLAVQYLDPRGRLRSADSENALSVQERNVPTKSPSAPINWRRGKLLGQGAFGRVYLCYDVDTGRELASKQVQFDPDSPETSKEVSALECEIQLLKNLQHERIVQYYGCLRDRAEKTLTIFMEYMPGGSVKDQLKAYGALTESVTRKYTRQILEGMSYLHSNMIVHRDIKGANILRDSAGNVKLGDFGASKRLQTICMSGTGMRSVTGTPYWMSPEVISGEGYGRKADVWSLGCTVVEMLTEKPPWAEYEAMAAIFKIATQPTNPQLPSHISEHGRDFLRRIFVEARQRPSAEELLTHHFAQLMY
MEKK2 mut-MEK5 = signal of MEK5 binding to mutant human MEKK2 PB1 domain; bead flow cytometry, Alexa488-MEK5 binding to MEKK2 mutant; percent response, % at 10 µM; 0.35% of 290,000 active; AID 1530; in the data active means percent response above about 24%, passing the limit was not always enough
B2AR ag = human beta-2 adrenergic receptor agonism by FAP; response, % (concentration not given with the values); 0.43% of 340,000 active; Am2.2-beta2AR cells, FAP receptor internalization, flow cytometry; P07550;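 active means response above a set limit, near 3 SD of response in nonfluorescent compounds, cut at about 42% in these data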
Dynein transport = blocks dynein driven cargo transport along microtubules; 3617.4 mouse cells, GR-EGFP nuclear translocation imaging; test concentration mostly 20 µM; stimulated with dexamethasone, 1 µM; active compounds read low; z-score, hits read low; 0.47% of 220,000 active;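 active means plate z-score of nuclear minus cytoplasmic receptor signal below a set negative limit, without overly bright fluorescence or cell loss, cut at about -3.5 in these data, passing the limit was not always enough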;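 further: z-score of nuclear minus cytoplasmic ring GR-EGFP intensity difference per well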
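medium = tetracycline-free induction medium containing charcoal-stripped FBS | probe or stimulus = dexamethasone, 1.0 µM final | timing = 48 h induction, then 1 h compound, then 30 min agonist, 37 °C | detection = automated 10x imaging of fixed Hoechst-stained cells | read-out basis = nuclear versus cytoplasmic GR-EGFP signal, averaged per well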
MEKK2wt confirm = raises or lowers MEK5 binding to wildtype human MEKK2, retest. shares compounds with MEKK3 PB1 HTS. bead flow cytometry, Alexa488-MEK5 binding to MEKK2 WT; actives lie on both sides. binding response (% of control), % at 10 µM. 2.4% of 5,900 active. AID 1892; in the data active means binding response below about 16% or above about 210%; inactive means in between
MEKK2mut-MEK5 = signal of MEK5 binding to mutant human MEKK2, retest. shares compounds with MEKK3 PB1 HTS. bead flow cytometry, Alexa488-MEK5 binding to MEKK2 mutant. percent response, % at 10 µM. 2% of 5,900 active. AID 1893; in the data active means percent response mostly above about 71%, no sharp cut-off; inactive means mostly below about 38%;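 further: higher means compound restores mutant binding toward wildtype level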
MEKK3-MEK5 inh = MEKK3-MEK5 PB1 inhibition, single concentration confirmation | 1.8% of 5,900 active | binding response (% of control), % at 10 µM | shares compounds with MEKK3 PB1 HTS | AID 1894 | bead flow cytometry, Alexa488-MEK5 binding to MEKK3; active compounds read low;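 active means binding response below 72% of control, or above a set upper limit, though filed actives all read lower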;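 further: 100% = DMSO only wells and 0% = binding blocked by excess unlabeled MEK5; lower values mean stronger disruption of MEK5 binding to MEKK3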
Active calls of the source: *; nt = not tested or not shown; ! = not confirmed by another sample; [ ] = another dose, or the depositor's remark.

SMILES	ATG4B inh	MEKK2wt PB1 HTS	MEKK3 PB1 HTS	MEKK2 mut-MEK5	B2AR ag	Dynein transport	MEKK2wt confirm	MEKK2mut-MEK5	MEKK3-MEK5 inh
CCOC(=O)N1CCN(S(=O)(=O)c2ccc(C(=O)N(CCN(C)C)c3nc4ccc(CC)cc4s3)cc2)CC1	-4	136*	106	16	7	nt	138	15	102
O=C(c1ccccc1)c1ccc(Oc2ncccn2)cc1	-11	-1.0*[inhibitor]	0.0*[inhibitor]	-17	-14	-0.0082	103	2	101
COc1ccc(NC(=O)C23CC4CC(C2)CC(c2ccc(C)cc2)(C4)C3)cc1	13	117	150*	1	9	1	105	5	107
Cc1ccc2nc(C)c(CN3CCN(c4ccc([N+](=O)[O-])cc4Cl)CC3)n2c1	nt	114	106	5	-14	nt	nt	nt	nt
Cc1onc(-c2ccccc2)c1C(=O)NCc1ccc2c(c1)OCO2	-7	-6.0*[inhibitor]	102	1	2	0.47	105	2	104
CCOc1ccc(C(C#N)N2CCOCC2)cc1OC (stereo unspecified)	-5	2.0*[inhibitor]	2.0*[inhibitor]	-21	-1	-0.73	103	-2	104
COc1cccc(Nc2ccc(Nc3cccc(OC)c3)nn2)c1	-15	172*	113	76*	14	1.9	108	2	103
O=C(NC1CC1)C1CCN(C2CCN(C(=O)c3c(F)cccc3Cl)CC2)CC1	-3	103	102	12	-1	nt	nt	nt	nt
Nn1cnnc1N/N=C\c1ccc(-c2ccccc2[N+](=O)[O-])o1	-5	106	156*	0	9	-0.16	97	-1	101
CCc1ccc(N=CC23c4ccccc4C(c4ccccc42)C2C(=O)N(c4ccc(OC)cc4)C(=O)C23)cc1 (stereo unspecified)	2	81	81*[inhibitor]	-4	1	-0.8	94	-4	95
O=c1[nH]ncn2cccc12	-4	92	78*[inhibitor]	-5	1	-0.082	99	10	105
Cc1nnc(SCC(=O)c2ccc(Cl)cc2)s1	9	94	104	-10	-3	-0.084	nt	nt	nt
CC(CN1CCCCC1)OC(=O)COc1ccc(Br)cc1 (stereo unspecified)	-1	108	106	16	5	nt	nt	nt	nt
CC(C)c1ccccc1-n1c(SCC(=O)N2CCc3ccccc3C2)nc2ccccc2c1=O	8	103	155*	0	7	-0.34	92	-8	98
COc1ccc2c(c1)nc(SCC(C)O)n2C (stereo unspecified)	2	108	132*	4	1	0.54	102	11	105
COCCCN1C(=O)c2[nH]nc(-c3ccccc3O)c2C1c1cccc(Cl)c1 (stereo unspecified)	-22	104	107	3	-1	0.047	nt	nt	nt
Cc1nn(-c2ccccc2C(=O)O)c(=O)c2ccccc12	9	-1.0*[inhibitor]	2.0*[inhibitor]	-26	8	0.18	103	2	103
COc1cc(/C=N/NC(=O)CN(Cc2ccccc2)S(=O)(=O)c2ccc3c(c2)OCCO3)ccc1O	-16	107	136*	0	8	0.18	101	0	102
[O-]/C(=C(\C(=S)Nc1ccc(SC(F)F)cc1)[n+]1ccccc1)c1cc(Cl)ccc1Cl	-8	58*[inhibitor]	102	-5	-5	0.14	97	-4	103
CCOC(=O)c1sc2nc(CSc3ccccc3)nc(N3CCC(C(N)=O)CC3)c2c1C	3	95	105	-5	6	-0.32	nt	nt	nt
CCOC(=O)c1c(CSc2ccc(C)cc2)n(C)c2cc(Br)c(O)c(CN(C)C)c12	-1	145*	104	43	8	-1.5	142	21	111
COc1ccccc1NC(=O)C(C/C=C(\C)Cl)C(C)=O (stereo unspecified)	5	83	79*[inhibitor]	-9	6	-0.63	103	-6	101
COc1ccccc1N1CCN(C2CCCN(C(=O)CCN3CCCCO3)C2)CC1 (stereo unspecified)	3	95	96	-2	6	nt	nt	nt	nt
O=C(c1ccc(Br)cc1)N1CCCC1	-5	101	99	1	3	1	nt	nt	nt
COc1ccccc1CN1CC(C(=O)NC2(c3ccccc3)CC2)CCC1=O (stereo unspecified)	27	102	102	0	4	nt	nt	nt	nt
SMILES	ATG4B inh	MEKK2wt PB1 HTS	MEKK3 PB1 HTS	MEKK2 mut-MEK5	B2AR ag	Dynein transport	MEKK2wt confirm	MEKK2mut-MEK5	MEKK3-MEK5 inh
Oc1ccc(/C=N/Nc2ccnc3cc(Cl)ccc23)c(O)c1	-3	85	85	-7	6	-0.11	nt	nt	nt
COC(=O)N[C@@H]1C[C@H]2[C@@H]3CC[C@H]4C[C@@H](OC)CC[C@]4(C)[C@H]3CC[C@@]12C	0	nt	nt	nt	-9	nt	nt	nt	nt
COc1ccc(NC(=O)CC2C(=O)N(c3ccc(Cl)cc3)C(=S)N2CCc2ccccn2)cc1 (stereo unspecified)	-13	104	130*	0	-6	-0.32	101	-7	100
Cc1ccc(CNC(=O)CN2C(=O)NC3(CC(C)CC(C)(C)C3)C2=O)cc1 (stereo unspecified)	4	nt	nt	nt	-4	nt	nt	nt	nt
Cc1cc(C)c(S(=O)(=O)Nc2nnc(C(C)C)s2)c(C)c1	-3	108	105	5	1	nt	nt	nt	nt
Cc1ccc2nc(SCC(=O)Nc3nonc3C)[nH]c2c1	-1	94	98	-2	-4	nt	nt	nt	nt
CN=Cc1nc(-c2ccccc2)oc1O	-2	104	111	3	0	-1	nt	nt	nt
CN(C)CCCNc1cc(-c2ccccc2)nc2cc(-c3cccc(F)c3)nn12	3	192*	108	40*	24	nt	179	35	105
CC(C(=O)Nc1ccccc1F)N1CCN(C)CC1 (stereo unspecified)	nt	102	101	1	nt	nt	nt	nt	nt
S=C(NC1CCCCC1)N1CCN(Cc2ccccc2)CC1	-3	105	143*	2	-3	0.24	109	4	104
COc1cccc(-c2ccc(NC(=O)C3CCCN(Cc4cnc(N(C)C)s4)C3)cc2)c1 (stereo unspecified)	-15	123	104	15	12	nt	nt	nt	nt
CCOC(=O)c1c(C)[nH]c2cc(Br)c(O)cc12	-13	2.0*[inhibitor]	2.0*[inhibitor]	5	6	-0.24	102	4	106
NC(=O)c1ccc(N=Cc2c(O)ccc3ccccc23)cc1	-16	nt	nt	nt	0	nt	nt	nt	nt
